Laboratory results: ChEMBL document CHEMBL4665717, “New V1a receptor antagonist. Part 2. Identification and optimization of triazolobenzazepines” (Bioorg Med Chem Lett, 2020)

Tests used:
[1] = biological target: T1, Vasopressin V1a receptor (Homo sapiens, UniProt P37288); test: Displacement of [3H]AVP from human V1a receptor expressed in […] cells at 10 uM by radioligand binding assay relative to control; format: cell-based
Outline: (§1)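 Membranes from 1321N1 cells expressing human V1a or V2 receptor incubated with [3H]AVP and single test concentration. Nonspecific binding defined with 2 µM arginine-vasopressin.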
Target sequence in this assay (P37288 whole entry, looked up): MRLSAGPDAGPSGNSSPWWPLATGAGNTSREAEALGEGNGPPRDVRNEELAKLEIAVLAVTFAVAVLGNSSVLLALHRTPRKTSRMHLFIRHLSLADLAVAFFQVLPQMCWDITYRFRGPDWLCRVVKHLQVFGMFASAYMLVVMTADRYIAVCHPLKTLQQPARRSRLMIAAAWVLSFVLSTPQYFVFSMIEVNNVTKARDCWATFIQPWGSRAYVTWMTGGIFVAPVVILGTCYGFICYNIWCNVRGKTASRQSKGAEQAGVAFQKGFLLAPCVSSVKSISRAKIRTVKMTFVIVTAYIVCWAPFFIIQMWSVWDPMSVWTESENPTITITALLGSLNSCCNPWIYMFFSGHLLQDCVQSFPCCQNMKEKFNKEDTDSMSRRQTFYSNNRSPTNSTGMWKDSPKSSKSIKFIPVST

[2] = biological target: T1, Vasopressin V1a receptor; test: Inhibition of human V1a receptor expressed in human 1321N1 cells assessed as decrease in Arg8-vasopressin-stimulated calcium flux at 10 uM by fluorometric calcium assay relative to control; format: functional, cell-based
Target sequence in this assay (P37288 whole entry, looked up): as above

[3] = biological target: T1, Vasopressin V1a receptor; test: Displacement of [3H]AVP from human V1a receptor expressed in […] cells assessed as dissociation constant by radioligand binding assay; format: cell-based, 1321N1
Outline: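 Membranes from 1321N1 cells expressing human V1a or V2 receptor incubated with [3H]AVP and increasing test compound concentrations. Nonspecific binding defined with 2 µM arginine-vasopressin for both receptors. IC50 taken from sigmoidal fit of displacement curves, then converted to Ki by Cheng-Prusoff.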
Target sequence in this assay (P37288 whole entry): as the sequence (P37288 whole entry, looked up) above

[4] = biological target: T1, Vasopressin V1a receptor; test: Inhibition of human V1a receptor expressed in human 1321N1 cells assessed as decrease in Arg8-vasopressin-stimulated calcium flux by fluorometric calcium assay; format: functional, cell-based
Outline: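 1321N1 cells expressing human V1a receptor stimulated with (Arg8)-vasopressin. Intracellular Ca2+ change measured. IC50 values averaged from at least three independent measurements.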
Target sequence in this assay (P37288 whole entry): as the sequence (P37288 whole entry, looked up) above

[5] = in vitro; settings: human
[6] = in vitro; settings: Wistar, rat
[7] = in vitro; settings: NMRI, mouse
[8] = Apparent permeability across apical to basolateral side in vinblastine-treated human Caco-2 cells at 1 uM by HPLC-UV analysis; format: ADME
Outline: (§2)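 Bidirectional transport across VB-Caco-2 monolayers with test compound at 1 or 10 µM. Apparent permeability A→B reported, with PDR from the two directions.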

[9] = test system: P-glycoprotein; test: Efflux ratio of Apparent permeability across apical to basolateral side in vinblastine-treated human Caco-2 cells expressing P-glycoprotein at 1 uM by HPLC-UV analysis; format: ADME; outline: as §2
[10] = test system: Mus musculus; test: Anti-depression activity in mouse assessed as inhibition of oxytocin-induced scratching at 30 mg/kg, po administered before oxytocin stimulation and measured after 1 hr
[11] = biological target: T2, Vasopressin V2 receptor (Homo sapiens, UniProt P30518); test: Displacement of [3H]AVP from human […] receptor expressed in […] cells at 1 uM by radioligand binding assay relative to control; format: cell-based; settings: 1321N1; outline: as §1
[12] = organism: Mus musculus; test: animal or person; settings: ip, 1 h, read-out: INH
[13] = Apparent permeability across apical to basolateral side in vinblastine-treated human Caco-2 cells at 10 uM by HPLC-UV analysis
[14] = test system: P-glycoprotein; test: Efflux ratio of Apparent permeability across apical to basolateral side in human Caco-2 cells expressing P-glycoprotein at 10 uM by HPLC-UV analysis
[15] = biological target: T2, Vasopressin V2 receptor; test: Displacement of [3H]AVP from human V2a receptor expressed in 1132N1 cells assessed as dissociation constant by radioligand binding assay

T2 sequence (P30518 whole entry): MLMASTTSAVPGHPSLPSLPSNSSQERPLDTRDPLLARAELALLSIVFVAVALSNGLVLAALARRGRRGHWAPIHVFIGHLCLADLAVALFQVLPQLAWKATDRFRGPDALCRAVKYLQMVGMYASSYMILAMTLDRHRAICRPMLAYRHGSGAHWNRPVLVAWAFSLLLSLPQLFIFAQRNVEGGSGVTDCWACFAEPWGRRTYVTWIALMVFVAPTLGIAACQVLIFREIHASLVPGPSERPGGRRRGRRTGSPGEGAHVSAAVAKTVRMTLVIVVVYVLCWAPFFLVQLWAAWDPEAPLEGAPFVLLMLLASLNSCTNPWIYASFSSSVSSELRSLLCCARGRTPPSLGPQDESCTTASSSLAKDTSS

| SMILES | inhibition [2] [%] | Ki [3] [nM] | IC50 [4] [nM] | microsomal CLint at 1 µM ([5]; liver microsomes) [µL/min/mg] | microsomal CLint at 1 µM ([6]; liver microsomes) [µL/min/mg] | microsomal CLint at 1 µM ([7]; liver microsomes) [µL/min/mg] | also measured |
| --- | --- | --- | --- | --- | --- | --- | --- |
| Cc1ccc(S(=O)(=O)N2CCC(c3nnc4n3-c3ccc(Cl)cc3CC4)CC2)cc1 | < 50 | – | – | – | – | – | inhibition ([1]; 1321N1, filed as antagonist): 42% |
| CC(C)(C)OC(=O)N1CCC(c2nnc3n2-c2ccc(Cl)cc2CC3)CC1 | < 50 | – | – | – | – | – | inhibition ([1]; 1321N1): 37% |
| Clc1ccc2c(c1)CCc1nnc(C3CCCCC3)n1-2 | < 50 | – | – | – | – | – | inhibition ([1]; 1321N1): 35% |
| CCc1ccc2c(c1)CCCc1nnc(C3CCN(c4ccccn4)CC3)n1-2 | – | 15 | 252 | 31 | 163 | 170 | – |
| CC1(C)Nc2cc(Cl)ccc2-n2c(C3CCN(c4ccccn4)CC3)nnc21 | 28 | 800 | – | – | – | – | – |
| CN1Cc2cc(Cl)ccc2-n2c(nnc2[C@H]2CC[C@H](Oc3ccccn3)CC2)C1 [BALOVAPTAN] | – | – | 3 | – | – | – | Papp A→B at 1 µM [8]: 43 ×10⁻⁶ cm/s; efflux ratio at 1 µM [9]: 1.1; microsomal CLint at 1 µM ([5]; microsomes): 0.5 µL/min/mg; microsomal CLint at 1 µM ([6]; microsomes): 22 µL/min/mg; microsomal CLint at 1 µM ([7]; microsomes): 17 µL/min/mg; inhibition in vivo at 30 mg/kg [10]: 80% |
| CC(=O)N1c2cc(Cl)ccc2-n2c(C3CCN(c4ccccn4)CC3)nnc2C1(C)C | 43 | 2400 | – | – | – | – | – |
| Clc1ccc2c(c1)CCc1nnc([C@H]3CC[C@H](Oc4ccccn4)CC3)n1-2 | – | 9 | 70 | 3 | 12 | 15 | inhibition [11]: 13%; inhibition in vivo at 10 mg/kg [12]: 66% |
| Clc1ccc2c(c1)nc1[nH]nc(C3CCN(c4ccccn4)CC3)n12 | 11 | 5200 | – | – | – | – | – |
| C#Cc1ccc2c(c1)CCCc1nnc(C3CCN(c4ccccn4)CC3)n1-2 | – | 0.45 | 2.7 | 27 | 121 | 115 | – |
| Cc1cc([C@H]2CC[C@H](c3nnc4n3-c3ccc(Cl)cc3[C@H]3C[C@@H]43)CC2)no1 | – | 55 | 635 | – | – | – | – |
| Cc1cc([C@H]2CC[C@H](c3nnc4n3-c3ccc(Br)cc3CCC4)CC2)no1 | – | 0.6 | 1.7 | 3 | 76 | 36 | – |
| Clc1ccc2c(c1)C1CC1c1nnc(C3CCN(c4ccccn4)CC3)n1-2 (configuration not stated) | < 50 | 260 | – | – | – | – | – |
| Cc1ccccc1N1CCN(C(=O)N2C[C@@H](C(=O)N3CCCC3)Cc3cc(Cl)ccc32)CC1 | – | 0.6 | 2.4 | 72 | 170 | 235 | Papp A→B at 1 µM [8]: 10 ×10⁻⁶ cm/s; efflux ratio at 1 µM [9]: 1.3 |
| CC(C)(C)OC(=O)NC1Cc2cc(Cl)ccc2-n2c(C3CCN(c4ccccn4)CC3)nnc21 (configuration not stated) | < 50 | – | – | – | – | – | inhibition ([1]; 1321N1): 25% |
| COc1nc2cc(Cl)ccc2n2c(C3CCN(c4ccccn4)CC3)nnc12 | 40 | 700 | – | 8 | 39 | 115 | Papp A→B at 1 µM [8]: 28 ×10⁻⁶ cm/s; efflux ratio at 1 µM [9]: 0.8 |
| NC1Cc2cc(Cl)ccc2-n2c1nnc2C1CCN(c2ccccn2)CC1 (configuration not stated) | < 50 | – | – | – | – | – | inhibition ([1]; 1321N1): 34% |
| Brc1ccc2c(c1)CCCc1nnc(C3CCN(c4ccccn4)CC3)n1-2 | – | 0.7 | 13 | 8 | 111 | 50 | Papp A→B at 10 µM [13]: 46 ×10⁻⁶ cm/s; efflux ratio at 10 µM [14]: 0.8 |
| Cc1cc([C@H]2CC[C@H](c3nnc4n3-c3ccc(Cl)cc3CC4)CC2)no1 | – | 13 | 100 | 0.3 | 13 | 13 | inhibition [11]: 9%; inhibition in vivo at 10 mg/kg [12]: 45% |
| Clc1ccc2c(c1)CCCc1nnc(C3CCN(c4ccccn4)CC3)n1-2 | – | 1.4 | 3.2 | 19 | 196 | 116 | Papp A→B at 1 µM [8]: 37 ×10⁻⁶ cm/s; efflux ratio at 1 µM [9]: 1.1 |

| SMILES | inhibition [2] [%] | Ki [3] [nM] | IC50 [4] [nM] | microsomal CLint at 1 µM ([5]; liver microsomes) [µL/min/mg] | microsomal CLint at 1 µM ([6]; liver microsomes) [µL/min/mg] | microsomal CLint at 1 µM ([7]; liver microsomes) [µL/min/mg] | also measured |
| --- | --- | --- | --- | --- | --- | --- | --- |
| O=c1[nH]c2cc(Cl)ccc2n2c(C3CCN(c4ccccn4)CC3)nnc12 | 0 | – | – | – | – | – | inhibition ([1]; 1321N1): 3% |
| Clc1ccc2c(c1)CCc1nnc(C3CCNCC3)n1-2 | < 50 | – | – | – | – | – | inhibition ([1]; 1321N1): 14% |
| COC(=O)CC1Cc2cc(Cl)ccc2-n2c1nnc2[C@H]1CC[C@H](Oc2ccccn2)CC1 (some centres not stated) | – | 28 | 220 | 81 | 72 | 373 | – |
| Cc1cc([C@H]2CC[C@H](c3nnc4n3-c3ccccc3CCC4)CC2)no1 | – | 1.6 | 25 | 0.4 | 125 | 114 | – |
| Clc1ccc2nc3[nH]nc(C4CCN(c5ccccn5)CC4)n3c2c1 | 8 | – | – | – | – | – | inhibition ([1]; 1321N1): 27% |
| O=S(=O)(c1ccc(F)cc1)N1CCC(c2nnc3n2-c2ccc(Cl)cc2CC3)CC1 | < 50 | – | – | – | – | – | inhibition ([1]; 1321N1): 36% |
| Clc1ccc2c(c1)CCc1nnc(C3CCN(c4ccccn4)CC3)n1-2 | – | 71 | 1400 | 0.3 | 32 | 36 | Papp A→B at 10 µM [13]: 51 ×10⁻⁶ cm/s; efflux ratio at 10 µM [14]: 0.8 |
| O=S(=O)(c1ccccn1)N1CCC(c2nnc3n2-c2ccc(Cl)cc2CC3)CC1 | < 50 | – | – | – | – | – | inhibition ([1]; 1321N1): 19% |
| Cc1cc([C@H]2CC[C@H](c3nnc4n3-c3ccc(Cl)cc3[C@@H]3C[C@H]43)CC2)no1 | < 50 | 570 | – | – | – | – | – |
| Clc1ccc2c(c1)CCCc1nnc([C@H]3CC[C@H](Oc4ccccn4)CC3)n1-2 | – | 0.8 | 1 | 7 | 124 | 94 | Ki [15]: 560 nM; inhibition in vivo at 30 mg/kg [10]: 94% |
| Clc1ccc2c(c1)C1CC1c1nnc([C@H]3CC[C@@H](Oc4ccccn4)CC3)n1-2 (some centres not stated) | < 50 | 180 | – | – | – | – | – |
| O=S(=O)(c1ccc2c(c1)CCO2)N1CCC(c2nnc3n2-c2ccc(Cl)cc2CC3)CC1 | < 50 | – | – | – | – | – | inhibition ([1]; 1321N1, filed as antagonist): 43% |
| Cc1cc([C@H]2CC[C@H](c3nnc4n3-c3ccc(Cl)cc3C3CC43)CC2)no1 (mixture of isomers) | – | 100 | 500 | 0.3 | 1 | 3 | – |
| Cc1cc([C@H]2CC[C@H](c3nnc4n3-c3ccc(Cl)cc3CCC4)CC2)no1 | – | 0.7 | 2.2 | 1 | 83 | 38 | – |
| c1ccc(N2CCC(c3nnc4n3-c3ccccc3CCC4)CC2)nc1 | – | 15 | 117 | 12 | 130 | 163 | – |
| Brc1ccc2c(c1)CCCc1nnc([C@H]3CC[C@H](Oc4ccccn4)CC3)n1-2 | – | 0.6 | 1.3 | 9 | 110 | 90 | Papp A→B at 10 µM [13]: 29 ×10⁻⁶ cm/s; efflux ratio at 10 µM [14]: 0.9 |
| c1ccc(O[C@H]2CC[C@H](c3nnc4n3-c3ccccc3CCC4)CC2)nc1 | – | 2.3 | 20 | 8 | 231 | 188 | – |
| O=C(C1CCN(c2ccccn2)CC1)N1CCNc2cc(Cl)ccc21 | – | 1.4 | 260 | 80 | 404 | 132 | Papp A→B at 10 µM [13]: 48 ×10⁻⁶ cm/s; efflux ratio at 10 µM [14]: 0.7 |
| COC(=O)C12CC1c1cc(Cl)ccc1-n1c2nnc1[C@H]1CC[C@H](Oc2ccccn2)CC1 (some centres not stated) | < 50 | 400 | – | – | – | – | – |
| Cc1nnc2n1-c1ccc(Cl)cc1CC2 | < 50 | – | – | – | – | – | inhibition ([1]; 1321N1): 9% |
